Residues, ends and D or L forms follow the SMILES beside them. *: point of attachment. X1 = CC(=O)O[C@@]12CO[C@@H]1C[C@H](O)[C@@]1(C)C(=O)[C@H](O)C3=C(C)[C@@H](OC(=O)[C@H](OC(=O)OCc4ccc(N*)cc4)[C@@H](NC(=O)OC(C)(C)C)c4ccccc4)C[C@@](O)([C@@H](OC(=O)c4ccccc4)[C@H]21)C3(C)C

Data set [1] has as its system SW-620. Put plainly: Potency index, ratio of 4FDT IC50 to test compound IC50 for Cytotoxicity against human SW-620 cells. The data set is classed as functional.
A short description of data set [2]: Apparent volume of distribution in Sprague-Dawley rat assessed as docetaxel level at 5 mg/kg, iv measured up to 72 hrs by LC-MS/MS analysis. The data set is classed as ADME, organism-based. As to conditions: in vivo; call rule not given here. The gist of the method:
(§1)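 Male SD rats (180-200 g), fasted 12 h with free water, n = 3 per group. Single tail-vein dose of 5 mg/kg in 0.5% DMSO/5% castor oil/5% ethanol/89.5% saline. Retro-orbital blood drawn 0.083-72 h with heparin. Plasma protein-precipitated with methanol containing paclitaxel internal standard, then analysed by LC-MS/MS. Parameters from non-compartmental analysis, mean ± SD. For the DTX group, parameters were calculated after converting dose to the molar equivalent of the prodrug.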

The subject of data set [3] is HCT-116. The data set can be described thus: Cytotoxicity against human HCT-116 cells assessed as reduction in cell viability after 48 hrs by MTT assay. The data set is classed as functional, cell-based. As to conditions: HCT-116, 48 h. The gist of the method: (§2)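 Cells seeded at 5000/well and precultured 1 day. HCT116 grown in McCoy's 5A + 10% FBS; SW620 and HEK293 in DMEM + 10% FBS; CCD18Co in DMEM + 15% FBS. Compounds from 0.1 M DMSO stocks were tested at 10^-10 to 10^-4 mol/L in sixplicate: HCT116 and HEK293 for 48 h, SW620 and CCD18Co for 72 h, at 37 °C, 5% CO2. MTT (5 mg/mL) added for 4 h, then A570 read; IC50 estimated.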
A general note: Tetrazolium dyes change colour on reduction, which living cells bring about.

A short description of data set [4]: AUC (0 to infinity) in Sprague-Dawley rat assessed as docetaxel level at 5 mg/kg, iv measured up to 72 hrs by LC-MS/MS analysis. It is filed as ADME, organism-based. More on the design: route intravenous, dose 5 mg/kg, time <=72. As to conditions: in vivo. An outline of the steps:
as §1

Data set [5] is described as follows: Drug uptake in BALB/c nude mouse xenografted with human HCT-116 cells assessed as drug level in lung at 5 mg/kg, iv measured up to 24 hrs by LC-MS/MS analysis. The data set is classed as ADME, organism-based. As to conditions: in vivo. The gist of the method:
(§3)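 Male BALB/c nude mice bearing s.c. HCT116 tumours (200-300 mm3), 20 per group. Single tail-vein dose of 5 mg/kg. Five mice per group killed at 0.5, 4, 8 and 24 h and heart-perfused with PBS. Tissues homogenized in saline (4 µL/mg) and precipitated with methanol containing paclitaxel internal standard. Prodrug, released DTX and free DTX measured by LC-MS/MS.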
For orientation: A xenograft is tissue or cells of one species grown in another, often human tumour cells in immunodeficient mice.

Data set [6] has as its system HCT-116. Put plainly: Antitumour activity against human HCT-116 cells xenografted in BALB/c nude mouse assessed as tumour growth inhibition at 5.85 mg/kg, ip administered once for every 7 days for 14 days relative to control. It is filed as functional. As to conditions: HCT-116, ip, 336 h, time 14 day, read-out: TGI. The gist of the method: (§4)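 Male BALB/c nude mice received s.c. HCT116 cells (2 × 10^6 in 0.2 mL PBS). Once tumours reached 100-200 mm3, mice were randomized into groups of six. Dosing was ip, 0.1 mL/10 g, once every 7 days, in DMSO 0.5%/castor oil 5%/ethanol 5%/saline 89.5%; vehicle controls got solvent. Caliper volume V = L×W²×0.52 read every 2-3 days. Tumours excised and weighed on day 14.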

Data set [7] in a line: Drug uptake in BALB/c nude mouse xenografted with human HCT-116 cells assessed as drug level in spleen at 5 mg/kg, iv measured up to 24 hrs by LC-MS/MS analysis. As to conditions: in vivo. The data set is classed as ADME, organism-based. The gist of the method: as §3
A short description of data set [8]: Apparent clearance in Sprague-Dawley rat at 5 mg/kg, iv measured up to 72 hrs by LC-MS/MS analysis. It is filed as ADME, organism-based. As to conditions: Sprague-Dawley, in vivo, read-out: CL(app) (converted). An outline of the steps:
as §1

Data set [9] is described as follows: Toxicity in BALB/c nude mouse xenografted with human HCT-116 cells assessed as reduction in body weight at 23.4 mg/kg, ip administered once for every 7 days for 14 days relative to control. It is filed as organism-based. More on the design: scale not given: the % may be the effect or the level left. As to conditions: in vivo, 336 h, time 14 day. The gist of the method:
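HCT116 s.c. xenografts in male BALB/c nude mice, n = 6 per group. Dosing was ip once every 7 days for 2 weeks in DMSO/castor oil/ethanol/saline; vehicle controls got solvent. Body weight recorded every other day or every three days. Weight loss taken at day 14. Mean ± SD.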

Data set [10] is described as follows: AUC (0 to infinity) in Sprague-Dawley rat at 5 mg/kg, iv measured up to 72 hrs by LC-MS/MS analysis. It is filed as ADME, organism-based. More on the design: route intravenous, dose 5 mg/kg, time <=72. As to conditions: Sprague-Dawley, in vivo. The gist of the method:
as §1

The nature of data set [11]: Toxicity in BALB/c nude mouse xenografted with human HCT-116 cells assessed as concentrated nucleus in liver at 11.73 mg/kg, ip administered once for every 7 days for 14 days by H and E staining based assay. As to conditions: in vivo, 336 h, time 14 day. The data set is classed as organism-based. An outline of the steps: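 At the end of the 14-day ip xenograft study (HCT116, BALB/c nude), heart and liver were collected from vehicle and molar-equivalent dose groups. Tissues fixed in 10% formalin in PBS and stained with H&E. Liver examined at 400×, heart at 100×.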

Data set [12] deals with HCT-116. Put plainly: Antitumour activity against human HCT-116 cells xenografted in BALB/c nude mouse assessed as tumour growth inhibition at 23.4 mg/kg, ip administered once for every 7 days for 14 days relative to control. It is filed as functional. As to conditions: HCT-116, ip, 336 h, time 14 day, read-out: TGI. An outline of the steps: as §4
The test system of data set [13] is CCD-18Co. Put plainly: Cytotoxicity against human CCD-18Co cells assessed as reduction in cell viability after 72 hrs by MTT assay. It is filed as cell-based. The gist of the method: as §2
The nature of data set [14]: Half life in Sprague-Dawley rat plasma t 50 ug/ml up to 72 hrs by RP-HPLC analysis. As to conditions: dose 50 µg/ml. The data set is classed as ADME, cell-free.
A short description of data set [15]: Drug uptake in BALB/c nude mouse xenografted with human HCT-116 cells assessed as drug level in heart at 5 mg/kg, iv measured up to 24 hrs by LC-MS/MS analysis. The data set is classed as ADME, organism-based. As to conditions: in vivo. The gist of the method:
as §3

A short description of data set [16]: AUC (0 to t) in Sprague-Dawley rat at 5 mg/kg, iv measured up to 72 hrs by LC-MS/MS analysis. The data set is classed as ADME, organism-based. Set-up: route intravenous, dose 5 mg/kg, time <=72. As to conditions: in vivo. An outline of the steps:
as §1

Data set [17] in a line: Drug uptake in BALB/c nude mouse xenografted with human HCT-116 cells assessed as drug level in kidney at 5 mg/kg, iv measured up to 24 hrs by LC-MS/MS analysis. It is filed as ADME, organism-based. As to conditions: in vivo. An outline of the steps: as §3

The term IC50 denotes the point on the concentration scale where inhibition reaches its midpoint. One may read the AUC as concentration integrated over time. For orientation: AUC(0-inf) means the area under the concentration-time curve extrapolated to infinity. By half-life is commonly meant how long it takes for the measured level to halve. One may read the AUC(0-t) as exposure summed from dosing to a finite time, without extrapolation to infinity. As for `CC[C@H](C)[C@H](NC(=O)CNC(=O)[C@H](CCC(N)=O)NC(=O)[C@@H]1CCCN1C(=O)CNC(C)=O)C(=O)N[C@@H](C)C(=O)N[C@@H](CCSC)C(=O)N[C@@H](CCC(N)=O)C(=O)N[C@@H](CC(C)C)C(=O)Nc1ccc(COC(=O)O[C@@H](C(=O)O[C@H]2C[C@@]3(O)[C@@H](OC(=O)c4ccccc4)[C@@H]4[C@]5(OC(C)=O)CO[C@@H]5C[C@H](O)[C@@]4(C)C(=O)[C@H](O)C(=C2C)C3(C)C)[C@@H](NC(=O)OC(C)(C)C)c2ccccc2)cc1` (Ac-GPQGIAMQL-X1), in [1], the “Ratio IC50” value is given as 9. In data set [2], the Vz worked out at 206.32 L/kg. In addition, the half-inhibitory concentration (IC50) is 9.1 nM in data set [3] and > 200000 nM in [13]. The exposure (AUC) in data set [4] was 299 ng·h/mL. The Drug uptake result in data set [5], in [7], in data set [15] and in [17] was “Active” each time. The inhibition in vivo at 5.85 mg/kg in data set [6] came out at 28.8%. Also, the clearance in data set [8] was 9.33 mL/min/kg. In addition, the values for the Activity in data set [9] and in [11] were 12.2% and “Non-Toxic”, respectively. The AUC(0-inf) in [10] was 9240 ng·h/mL. Besides, the inhibition in vivo at 23.4 mg/kg in data set [12] came to 56.1%. The compound also showed a half-life at 50 ug/ml in data set [14] of 24.2 h. The compound further came in with an area under the curve AUC(0-t) at 72 h in data set [16] of 9070 ng·h/mL.

The record behind these values is ChEMBL document CHEMBL4680238, “Novel octapeptide-DTX prodrugs targeting MMP-7 as effective agents for the treatment of colorectal cancer with lower systemic toxicity” (Eur J Med Chem, 2020).
